What was measured:
Format in all cases: functional
HT-22 [1] = assay: Antioxidant activity in mouse HT-22 cells assessed as OH scavenging activity measured for 24 hrs by CCK-8 analysis
Summary of the method: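 HT22 cells are grown in DMEM/10% FBS at 37 °C, 5% CO2, seeded at 1 × 10^4 per well and left to adhere for 24 h. They are pretreated with sample at 50 μM final for 24 h (model group: medium), then exposed to Fenton reagent (200 μM H2O2 + 200 μM FeCl2) for 24 h. Medium is removed and CCK-8 added for 2 h; survival from A450, five wells per sample.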

HT-22 [2] = assay: Antioxidant activity in mouse HT-22 cells assessed as OH scavenging activity by chromogenic analysis; parameters: concentration or dose not given beside the values
[3] = Antioxidant activity assessed as DPPH radical scavenging activity incubated for 30 mins under dark condition by microplate reader analysis
Summary of the method: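 The radical solution is made from […] methanol solution and mixed with sample dissolved in methanol (ultrasonication at 40 °C). Incubation is 30 min dark at room temperature with read-out at A519. % scavenging vs no-sample blank; IC50 (final concentration giving 50% scavenging) from dose–response curve by linear regression, mean ± SD (n = 3).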

[4] = Antioxidant activity assessed as oxygen scavenging activity measured every 30 sec for 5 min by UV-vis spectrophotometer analysis
Summary of the method: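 Superoxide generation uses pyrogallol autoxidation: sample plus pyrogallol (60 mM stock in 1 mM HCl) in 0.05 M Tris-HCl, pH 7.4. A325 is recorded every 30 s for 5 min. Scavenging comes from the absorbance increase over 5 min relative to no-sample control; IC50 from dose–response curve, mean ± SD (n = 3).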

[5] = Antioxidant activity assessed as ABTS radical cation scavenging activity incubated for 10 mins under dark condition by microplate reader analysis
Summary of the method: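 ABTS˙+ is generated from 7.4 mM (NH4)2ABTS and 2.6 mM K2S2O8 solutions mixed 1:1 and kept dark at 27 °C for 12 h. It is diluted about 1:20 with water, then mixed with methanolic samples for 10 min dark at 27 °C and read at A734. % scavenging vs no-sample blank; IC50 from dose–response curve by linear regression, mean ± SD (n = 3).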

SMILES	Activity (HT-22 [1]) [%]	Activity (HT-22 [2]) [%]	IC50 [3] [µM]	IC50 [4] [µM]	IC50 [5] [µM]
O=c1cc(-c2ccc(O)cc2)oc2cc(O)cc(O)c12 [APIGENIN]	73.32	33.26	2760	68.9	18.2
O=C1O[C@H]([C@@H](O)CO)C(O)=C1O [ASCORBIC ACID]		84.27			
O=c1c(-c2ccc(O)cc2)coc2cc(O)cc(O)c12 [GENISTEIN]	68.54	36.39	1230	88.8	10.2
O=c1c(O)c(-c2ccc(O)cc2)oc2cc(O)cc(O)c12 [KAEMPFEROL]	69.4	74.46	15.5	81.6	4.73
O=C1C[C@@H](c2ccc(O)cc2)Oc2cc(O)cc(O)c21 [NARINGENIN]	80.65	33.85	1730	24.2	13
Cc1c(C)c2c(c(C)c1O)CCC(C)(C(=O)O)O2 (centres undefined) [TROLOX]			19.8	963	10.3

Reference: ChEMBL document CHEMBL5252566, “Antioxidant mechanisms and products of four 4',5,7-trihydroxyflavonoids with different structural types” (RSC Med Chem, 2023)
